PKA-R1A activ – PKA-R1A complex activation; activation, % at 11.4 µM; PKA-R1A dissociation, Cy5-IP20 fluorescence polarization; scaled: DMSO 0%, 113 µM cGMP 100%; P00514+P68181; actives 0.083% (n = 340,000);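 active = percent activation above the mean of all tested compounds plus 3 SD, cut at about 19% in these data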;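 note: higher means more PKAc released from R1A so a rise in polarization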
T cell modulator – T cell immune modulation candidate; 2C CD8+ T cell-vesicle binding, flow cytometry; stronger effect = lower value; response (vesicle binding), % at 7 µM; actives 0.068% (n = 330,000); AID 2052;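 active = response, share of CD8 T cells binding vesicles, and their 90th percentile fluorescence all below set limits, cut at about 80% in these data, passing the limit was not always enough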;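 note: values below 100% mean blocked vesicle binding to the CD8+ T cells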
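Assay system: 2C TCR transgenic mouse naive CD8+ T cells, MACS-purified | Read-out: CD8+ gate FL2 mean fluorescence as % of same-row positive control | Signal: High-throughput flow cytometry with anti-B7-1 and anti-CD8 staining | Timing: Binding step 1.5 h, 37 °C, antibody labelling 20 min, ice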
HKDC1 inhibitor – blocks human hexokinase HKDC1 activity; Q2TB90; inhibition, % at 20 µM; actives 0.16% (n = 340,000); AID 493160; recombinant HKDC1, G6PDH/diaphorase resazurin coupled fluorescence;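 active = inhibition above about 35% when tested at 20 µM, limit read from the data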;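 note: plate controls were DMSO wells with enzyme for no effect and DMSO wells lacking enzyme for full effect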
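Test system: recombinant HKDC1 (HK5) hexokinase enzyme, produced in-house; Amount: enzyme 5 µg/mL final; Buffer or medium: Tris pH 8.0 buffer with MgCl2, Tween-20, BSA, BME; Reagent: glucose and ATP substrates; Doses: 20 µM test compound, 1% DMSO; Incubation: 90 min reaction incubation at room temperature, dark; Detection: resorufin fluorescence at 613 nm.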
PKA-R2B activ – PKA-R2B complex activation; P22694+P31323; PKA-R2B holoenzyme dissociation, Cy5-IP20 fluorescence polarization; R2B truncated from residue 108, S112A mutant; 0% DMSO only, 100% 113 µM cGMP; activation, % at 11.4 µM; actives 0.079% (n = 340,000);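 active = activation above a cutoff set at the mean over all compounds plus 3 SD, cut at about 18% in these data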;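 note: higher means more holoenzyme dissociation and a rise in polarization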
PfGluPho inh – PfG6PD (Plasmodium falciparum) enzyme inhibition | actives 0.78% (n = 350,000) | AID 504690 | PfGluPho enzyme, NADPH resazurin-diaphorase fluorescence | inhibition, % at 20 µM;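 active = inhibition reaching at least a set limit at 20 µM in the primary screen, cut at about 59% in these data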;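 note: 0% = DMSO wells with substrate and 100% = DMSO wells lacking glucose-6-phosphate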
ATG4B inh – inhibitors of human ATG4B cysteine protease; Q9Y4P1; ATG4B cleavage of LC3-PLA2, NBD-HPC fluorescence, 1 h; inhibition, % at 8.33 µM; actives 0.51% (n = 340,000); in the data active = inhibition above about 40%
ATG4B conf – ATG4B (human) inhibition, single-dose confirmed; shares compounds with ATG4B inh; ATG4B protease fluorescent substrate cleavage assay; inhibition, % at 8.33 µM; actives 92% (n = 320); in the data active = inhibition above about 39%
PLA2 ctr – PLA2 (human) inhibition in ATG4B counter-screen; actives 66% (n = 1,600); purified PLA2, NBD-C6-HPC fluorescence, 45 min; inhibition, % at 8.33 µM; shares compounds with ATG4B inh; in the data active = inhibition above about 50%
* = called active by the depositor; i = inactive; · = no result given. Compounds with a hit are over-represented: about 1.6% of the library has one in this group of screens.

SMILES	PKA-R1A activ	T cell modulator	HKDC1 inhibitor	PKA-R2B activ	PfGluPho inh	ATG4B inh	PLA2 ctr	others
Cc1cc(/C=C2/C(=N)N3C(=NC2=O)SN=C3S(C)(=O)=O)c(C)n1-c1ccc(F)cc1	3	346	20	3	-5	4	·
CCN1CCN(c2c(Cl)cccc2NC(=O)c2ccc3c(c2)OCCO3)CC1	-5	294	0	-12	-4	65*	67*
O=C1/C(=C\c2cc([N+](=O)[O-])ccc2O)SC(=S)N1Cc1ccc(Cl)cc1	-8	714	8	6	7	52*	51*
O=C(NCc1ccccc1)/C(=C\c1ccc(F)cc1)NC(=O)c1ccco1	6	·	·	-4	-5	·	·
CC1(C)Oc2ccc(C(=O)NNC(=O)Nc3ccccc3)cc2NC1=O	-2	188	-4	3	-15	9	·
COc1ccccc1/C=N/NC(=O)COCC(=O)N/N=C/c1ccccc1OC	-14	325	8	-2	39	-11	·
c1ccc(-c2nc3ccccc3[nH]2)cc1	-2	468	3	-6	27	-7	·
CS(=O)(=O)N(CC(=O)Nc1cccc([N+](=O)[O-])c1)c1ccccc1	-11	160	-6	9	-5	-4	·
Cc1ccc(-n2c(=S)[nH]c3sc4c(c3c2=O)CCc2ccccc2-4)cc1	0	302	2	-3	10	-2	·
COc1cc(C(=O)Nc2ccc(Cl)c(C(F)(F)F)c2)cc(OC)c1OC	-11	340	21	-12	14	-5	·
O=C(O)c1cccc(-c2ccc(/C=N/NC(=O)c3cccnc3)o2)c1	-1	73	-10	-11	-1	-7	·
Cc1cccc(C)c1-n1cccc1/C=C1/C(=N)N2C(=NC1=O)SN=C2S(C)(=O)=O	6	624	2	7	-6	89*	90*
Cc1cccc(CNc2ncnc3ccc(-c4ccccc4Cl)cc23)c1	0	390	-4	-4	4	51*	52*
Cc1cccc(C(C)C)c1NC(=O)C(C)OC(=O)Cc1n[nH]c(=O)c2ccccc12 (stereo not drawn)	7	675	-5	-3	4	-5	·
CC(C)(C)C(=O)Nc1nnc(CSCc2ccccc2F)s1	16	898	-3	-7	-18	40*	40	ATG4B conf=59*
CCc1ccc(Nc2ccc(C(N)=O)cc2[N+](=O)[O-])cc1	-6	401	9	3	-13	72*	81*
O=C(NCc1cccc(C(F)(F)F)c1)N1CCN(C(=O)c2ccccc2)CC1	4	525	-3	11	-8	56*	61*
O=C(N=C1SC2CS(=O)(=O)CC2N1c1ccccc1C(F)(F)F)C1CCCO1 (stereo not drawn)	6	269	2	2	-6	-3	·
O=[N+]([O-])c1ccccc1-c1cc(-c2cc(Cl)ccc2O)n[nH]1	-10	270	-7	-13	-8	88*	85*
Cc1ccccc1Oc1nc2c(C)cccn2c(=O)c1/C=C(\C#N)C(=O)Nc1c(C)n(C)n(-c2ccccc2)c1=O	4	508	3	-10	-3	53*	66*
CCOC(=O)c1cc2c(OC)ccc(OC)c2n1CC(=O)c1ccccc1	-4	292	-2	-6	3	0	·
NC(=O)Cc1ccc(Nc2nnc(-c3ccccc3)c3ccccc23)cc1	-2	983	-5	-5	2	82*	82*
CC(C)c1ccc(NC2CCCN(C(=O)c3n[nH]c4c3CCC4)C2)cc1 (stereo not drawn)	0	350	5	4	7	55*	43	ATG4B conf=60*
N#C/C(=C\c1ccc(-c2ccccc2[N+](=O)[O-])o1)C(=O)Nc1nc(-c2cccs2)cs1	-12	142	3	-10	-4	67*	76*
CCC(=O)/C=C1/Sc2ccccc2N1CC	3	160	6	1	53	-4	·
SMILES	PKA-R1A activ	T cell modulator	HKDC1 inhibitor	PKA-R2B activ	PfGluPho inh	ATG4B inh	PLA2 ctr	others
Cc1noc(/C=C/c2ccco2)c1S(=O)(=O)N1CCC(C(=O)N2CCc3ccccc3C2)CC1	0	345	1	-8	5	73*	75*
CCCCCCCC(=O)OCC(O)CO (stereo not drawn)	2	201	-4	3	-10	0	·
CCOC(=O)C1=CN(Cc2cccc(F)c2)S(=O)(=O)N(CC)C1c1ccc(Br)cc1F (stereo not drawn)	-8	·	-1	-2	24	0	·
NC(=O)C1CCCc2c1n(Cc1ccccc1)c1ccccc21 (stereo not drawn)	2	169	4	5	9	84*	88*
CCC1=NN2C(=N)/C(=C\c3cccn3-c3c(C)cccc3C)C(=O)N=C2S1	-5	242	6	-3	-44	84*	87*
O=c1nc(/C=C/c2cccn2-c2ccc([N+](=O)[O-])cc2)cc(C(F)(F)F)[nH]1	-1	230	16	-2	1	20	·
CC1CN(C(=O)CSc2nnc(-c3cccs3)n2N)CC(C)O1 (stereo not drawn)	2	462	-4	-2	-2	-5	·
CCCSc1cc(NCCOC(C)=O)c([N+](=O)[O-])c2nonc12	8	261	7	2	24	-10	·
Cc1cccc(N2CCN(C(=O)C3CCN(c4ncnc5c4nc4n5CCCCC4)CC3)CC2)c1C	-3	292	1	-9	3	63*	78*
CC(C)C(Sc1nc(-c2ccccc2)cc(-c2ccccc2)c1C#N)C(=O)O (stereo not drawn)	-8	246	2	3	-19	46*	39	ATG4B conf=61*
Cc1ccc2c(c1)c1c(n2C)C(C(N)=O)CCC1 (stereo not drawn)	2	328	9	-13	-17	62*	69*
CC(C)c1ccc(NC2CCCN(C(=O)c3cnn(C(C)C)c3)C2)cc1 (stereo not drawn)	-4	346	9	-5	8	45*	49	ATG4B conf=53*
CC(C)CNC(=S)N(CCO)Cc1cc2cc3c(cc2[nH]c1=O)OCO3	-4	168	3	-4	5	-9	·
Nc1ncc(Br)cc1S(=O)(=O)Nc1cc(C(F)(F)F)cc(C(F)(F)F)c1	-16	317	10	-13	-32	57*	47	ATG4B conf=56*
C#CCOCCOCCOCCNc1nc(N2CCN(C(=O)CCCCCCCCCCNC(=O)[C@H]([C@@H](C)CC)n3cc(CCCCCN)nn3)CC2)nc(N2CCN(C(=O)CCCCCCCCCCNC(=O)[C@@H]([C@H](C)O)n3cc(C)nn3)CC2)n1	5	602	-10	-15	55	16	·
Cc1ccccc1NC(=O)CN1C(=O)S/C(=C\c2ccc(-c3cc(C(=O)O)ccc3C)o2)C1=O	-12	·	20	-1	7	42*	21	ATG4B conf=55*

Bioassay records deposited in PubChem BioAssay by several laboratories.
